Hits are enriched below; roughly 2% of the tested compounds scored in any of these assays.
MBD2 inh: inhibitors of human MBD2 binding to methylated oligonucleotide; Q9UBB5; 0.31% of 370,000 active; AID 686964; TR-FRET; inhibition, % at 4.4 µM; in the data active = inhibition above about 13%
ASAP1 inh: inhibitors of human ASAP1 ArfGAP activity; Q9ULH1; ASAP1-stimulated ARF1 GTP hydrolysis, GDP FP detection; inhibition, % at 16.5 µM; 0.19% of 360,000 active; in the data active = inhibition above about 25%;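 note: 0% = vehicle with enzyme and substrate and 100% = no enzyme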
LEDGF integ inh: blocks HIV-1 LEDGF/p75-dependent DNA integration; TR-FRET IN-LEDGF/p75 DNA integration, Eu/Cy5; inhibition, % at 3.7 µM; 0.64% of 370,000 active; AID 743269;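 active = inhibition above the screen-wide mean plus 3 SD, cut at about 13% in these data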;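 note: signal is the Cy5 over europium emission ratio at 671 and 618 nm; 0% = plate median of compound wells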
TCR-CD3 inh: human TCR-CD3 binding inhibition; AID 651800; 0.37% of 360,000 active; inhibition, % at 9.4 µM; TAMRA-labeled TCR probe fluorescence, biochemical; in the data active = inhibition above about 19%;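 note: recombinant mutant TCR 2C K166C tagged with TAMRA read by polarization; 0% = receptor in buffer alone and 100% = receptor with positive control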
ARFGAP1 inh: rat ARFGAP1 inhibition | Q62848 | 0.26% of 360,000 active | inhibition, % at 16.5 µM | Arfgap1-stimulated ARF1 GTP hydrolysis, GDP FP detection;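 active = inhibition above a per-plate limit, mean inhibition of low control wells plus 3 SD, cut at about 25% in these data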;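 note: 0% = DMSO wells with enzyme and 100% = wells lacking Arfgap1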
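Material: rat Arfgap1 catalytic domain, aa 1-136; also added: human ARF1(Δ1-17)-GTP substrate; compound dosing: one concentration, 16.5 µM, DMSO 1.26%; incubation: GTP hydrolysis reaction 2 h at 25 °C; measured by: Tracer-displacement fluorescence polarization with EDTA stop, 620/688 nm; evaluation: % inhibition from polarization; repeats: one replicate per compound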
UHRF1 MBD2 ctr: blocks human UHRF1 binding to methylated DNA; UHRF1 binding to methylated oligo, TR-FRET; inhibition, % at 4.4 µM; 0.75% of 370,000 active; AID 687016; in the data active = inhibition above about 21%;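 note: UHRF1 SRA domain binding a hemimethylated CpG hairpin DNA probe; 0% = median of test compound wells and 100% = reference inhibitor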
Target sequence (Q96T88 whole entry, looked up, the tested form may be a part): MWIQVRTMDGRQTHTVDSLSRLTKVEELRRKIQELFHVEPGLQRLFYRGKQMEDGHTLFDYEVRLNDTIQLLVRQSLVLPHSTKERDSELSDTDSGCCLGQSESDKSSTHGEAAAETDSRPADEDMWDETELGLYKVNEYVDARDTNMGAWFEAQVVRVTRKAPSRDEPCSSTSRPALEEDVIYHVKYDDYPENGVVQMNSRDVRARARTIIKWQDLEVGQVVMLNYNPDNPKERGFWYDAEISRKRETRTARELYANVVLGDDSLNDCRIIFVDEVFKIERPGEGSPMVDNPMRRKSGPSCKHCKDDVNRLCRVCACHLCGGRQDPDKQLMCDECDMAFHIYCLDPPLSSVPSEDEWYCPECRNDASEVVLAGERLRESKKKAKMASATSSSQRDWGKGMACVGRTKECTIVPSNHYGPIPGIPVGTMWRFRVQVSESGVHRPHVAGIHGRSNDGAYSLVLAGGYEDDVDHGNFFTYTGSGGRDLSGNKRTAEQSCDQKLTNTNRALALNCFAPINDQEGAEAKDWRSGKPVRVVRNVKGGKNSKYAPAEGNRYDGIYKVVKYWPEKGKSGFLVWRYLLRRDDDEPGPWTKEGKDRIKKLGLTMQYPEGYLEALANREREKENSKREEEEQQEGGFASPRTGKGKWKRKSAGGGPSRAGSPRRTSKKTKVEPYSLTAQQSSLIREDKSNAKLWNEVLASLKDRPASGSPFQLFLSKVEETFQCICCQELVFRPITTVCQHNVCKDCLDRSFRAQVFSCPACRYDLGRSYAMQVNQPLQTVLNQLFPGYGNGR
ASAP1 inh confirm: confirmation of human ASAP1 inhibitors | shares compounds with ASAP1 inh | ASAP1-stimulated Arf1 GTPase, GDP fluorescence polarization | inhibition, % at 16.5 µM | 37% of 620 active;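 active = mean inhibition over triplicates exceeds the hit threshold derived for the earlier primary screening run, cut at about 25% in these data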
ARFGAP1 confirm: rat ARFGAP1 inhibition, confirmed; shares compounds with ARFGAP1 inh; inhibition, % at 16.5 µM; ARFGAP1-stimulated ARF1 GTP hydrolysis, GDP tracer FP; AID 651608; 30% of 890 active;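 active = average inhibition over triplicates above the hit cutoff set in the earlier primary screen, cut at about 25% in these data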;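 note: 0% = Arfgap1 plus ARF1-GTP with DMSO and 100% = wells lacking Arfgap1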
* = called active by the depositor; · = no result shown.

SMILES	MBD2 inh	ASAP1 inh	LEDGF integ inh	TCR-CD3 inh	ARFGAP1 inh	UHRF1 MBD2 ctr	ASAP1 inh confirm	ARFGAP1 confirm
COCCNC(=O)CN(C(=O)Cn1nnc2ccccc21)c1ccccc1C	2.1	6.2	1.6	4.2	-1.8	2.3	·	·
Cc1cc([N+](=O)[O-])c(C)cc1-c1ccc(/C=N/NC(=O)Cn2nnnc2N)o1	-4.8	64.6*	-0.6	1.7	67.0*	-1.0	1.0	35.1*
COc1ccc([N+](=O)[O-])cc1NC(=S)NC(C)=O	-4.6	-4.2	0.7	-1.1	-6.8	-1.0	·	·
COCCCNC(=O)C1=CCN(S(=O)(=O)c2ccc(OC)cc2)CC1	0.7	-10.0	-1.2	-2.9	9.2	0.8	·	·
COc1ccc(-c2cc(NC=O)c3ncc(-c4ccc(C(C)=O)cc4)n3c2)cc1OC	-2.0	44.7*	2.0	-3.2	27.6*	-2.8	60.9*	50.0*
COc1ccc(OCC(=O)Nc2ccc(S(=O)(=O)N3CCN(C)CC3)cc2)cc1	-2.4	-15.0	-3.3	10.6	-7.3	2.1	·	·
COC(=O)c1ccc2nc(-c3ccccc3)c(Cc3cccc(Cl)c3)n2c1	7.5	9.3	-1.1	2.0	8.2	15.2	·	·
O=C(NC(=S)NCc1ccccc1)c1cccnc1	0.9	12.3	3.2	0.7	-2.1	0.5	·	·
Cn1cccc1CC(=O)NN=Cc1cccc(F)c1	-0.7	·	-1.0	·	·	-3.5	·	·
Cc1ccc(-c2nn(-c3ccccc3)cc2/C=C/C(=O)Nc2nccs2)cc1	2.3	34.0*	-1.8	-5.7	52.1*	2.3	23.9	68.2*
COc1cc(C(=O)Nc2cccc3ncccc23)cc(OC)c1OC	3.4	0.3	4.1	1.3	-4.6	0.2	·	·
O=C(Nc1ccc(-c2nc3ccc(NC(=O)c4cccs4)cc3[nH]2)cc1)c1cccs1	6.3	36.5*	12.8	-15.4	73.0*	3.0	73.6*	123.7*
COc1ccc(-c2nnn3c2Cn2c4ccccc4c(=O)n2[C@@H](C)C3)cc1	-2.0	·	-1.7	·	·	-0.8	·	·
CCCCN1C(=O)c2ccc(C(=O)OCC(=O)N3CCN(c4ccccc4)CC3)cc2C1=O	2.7	6.1	-3.5	-7.5	12.1	0.4	·	·
COc1ccccc1OCc1ccc(C(=O)NC(C)(C)C)o1	-4.1	-2.8	0.0	-4.5	-6.0	5.3	·	·
O=C(Nc1nnc(-c2ccc3c(c2)OCCO3)o1)c1ccc(Cc2ccccc2)cc1	4.9	133.0*	0.5	4.5	92.5*	1.0	138.8*	155.3*
O=C(Cn1cncc1-c1ccc([N+](=O)[O-])cc1)Nc1cccc2ccccc12	3.4	28.3*	1.3	-3.6	41.3*	-0.5	37.2*	45.7*
CCOc1ccc(S(=O)(=O)N2CCCCC2)cc1NC(=O)CC1OC(=O)c2ccccc21 (configuration not stated)	-4.7	-13.0	2.3	4.1	-10.0	-0.3	·	·
Cn1c(=O)c2cc(NCc3ccccc3)nnc2n(C)c1=O	-6.9	43.7*	12.7	0.4	27.8*	2.6	8.7	-0.5
COc1ccc(-n2nnnc2SCC(=O)c2ccc3c(c2)OCCO3)c(OC)c1	7.0	52.7*	-1.9	-7.0	59.1*	2.8	50.6*	134.9*
CN(Cc1ccccc1F)C(=O)CN1c2cccc3cccc(c23)S1(=O)=O	-1.5	29.9*	-2.3	11.9	29.0*	-2.5	41.0*	50.5*
COc1ccc([N+](=O)[O-])cc1NC(=O)c1ccc(Br)s1	-4.2	38.0*	6.4	-0.4	36.1*	-1.1	53.7*	67.8*
COc1cccc(/C=C2/Sc3ccc(C(=O)NCCN4CCCCCC4)cc3NC2=O)c1	-1.5	31.1*	-3.2	-2.4	29.0*	-6.9	35.8*	37.2*
O=C(Nc1cccc(-c2cn3ccccc3n2)c1)c1cc2ccccc2oc1=O	1.5	35.6*	-3.6	-3.0	47.0*	3.0	62.1*	72.3*
CN(CCc1ccccn1)C(=O)CCC1CCCN(C(=O)c2cccc(N(C)C)c2)C1 (configuration not stated)	11.7	14.3	1.5	0.2	5.6	13.7	·	·
SMILES	MBD2 inh	ASAP1 inh	LEDGF integ inh	TCR-CD3 inh	ARFGAP1 inh	UHRF1 MBD2 ctr	ASAP1 inh confirm	ARFGAP1 confirm
Cc1cc(N2CCN(C)CC2)nc2ccc(NC(=O)c3cccnc3Cl)cc12	2.1	49.5*	-1.0	3.2	29.1*	-1.7	25.4*	27.7*
COc1ccc(-n2nc(C(=O)NCC(=O)NCc3ccc(F)cc3)c3ccccc3c2=O)cc1OC	7.9	43.3*	-2.9	3.4	138.9*	6.6	49.3*	88.1*
O=C(Nc1cccc(-c2cnc3ccccc3n2)c1)c1cccc(NC(=O)c2ccco2)c1	3.8	101.8*	0.0	7.7	100.7*	-0.2	90.7*	126.5*
COc1cccc(OC)c1-c1nn2c(-c3cc(-c4ccccc4)n[nH]3)nnc2s1	-0.4	129.4*	-2.5	14.5	130.1*	1.9	167.4*	182.5*
C/C=C(\C)C(=O)Nc1cccc(C2=NOC3(C2)C[C@@H](C(N)=O)N(C(=O)/C(C)=C/C)C3)c1 (some centres not stated)	-2.4	15.0	-3.5	0.7	-4.2	-1.2	·	·
O=c1cc(-c2ccc(O)cc2)oc2c([C@@H]3O[C@H](CO)[C@@H](O)[C@H](O)[C@H]3O)c(O)c([C@@H]3O[C@H](CO)[C@@H](O)[C@H](O)[C@H]3O)c(O)c12	-1.8	2.8	-3.1	-0.2	6.7	-4.1	·	·
COc1ccc(/C=C2\Oc3cc(OCC(=O)N4CCC(C(=O)O)CC4)ccc3C2=O)c(OC)c1OC	-7.4	32.3*	-0.3	14.8	31.3*	-0.4	34.6*	40.9*
Cc1ccccc1CN1CCCC(C(=O)Nc2ccccc2Oc2cccnc2)C1 (configuration not stated)	7.2	-13.7	3.4	-10.1	0.9	1.1	·	·
CC1=CC(c2ccccc2)n2nc(N3C(=O)c4ccccc4C3=O)nc2N1 (configuration not stated)	-5.4	-11.1	-1.9	2.6	5.4	-2.6	·	·
COC(=O)c1cc2c(C(F)(F)F)nn(C)c2s1	-3.2	-5.2	1.0	-10.1	-0.4	0.7	·	·
CC(=O)c1cccc(NC(=O)c2cccc3c(-c4cccnc4)coc23)c1	-2.5	34.6*	0.1	2.6	25.5*	-1.3	26.3*	29.2*
Cc1oc(CC(C)C)cc1C(=O)NCCCC(=O)O	-3.0	-12.3	-2.3	5.0	4.0	-1.6	·	·
COc1cc(/C=C/C(=O)Nc2ccc3nc4n(c(=O)c3c2)CCCC4)cc(OC)c1OC	1.7	27.5*	-3.7	-10.4	25.2*	-2.4	43.1*	37.8*
COC(=O)c1ccc(NC(=O)c2cn(-c3ccccc3)nc2-c2ccncc2)cc1	3.0	30.7*	-2.3	-5.1	29.5*	3.1	51.0*	61.2*
O=C(Cn1nc(-c2ccccc2)c2ccccc2c1=O)Nc1ccc(F)cc1	-1.0	1.5	-1.1	-3.0	3.9	-2.5	·	·
